Usually apparent Kd stands for a dissociation constant that holds for the conditions of the assay.

From the EternaBench riboswitch data come the findings set out here.

The data set concerns MS2 coat protein. The data set is described as follows: apparent Kd, MS2 coat protein; higher = weaker binding; RNA-MaP array; FMN 200 µM where present. Summed up: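 The apparent Kd comes from binding curves fitted cluster by cluster, filtered, and summarised as a median. Those curves followed SNAP-549-labelled MS2 coat protein from 0.7 or 1.5 nM, doubling to 3 µM, on Illumina sequencing-chip clusters where stalled E. coli RNA polymerase had transcribed the designs, without and then with constant ligand. The buffer was 100 mM Tris-HCl pH 7.5, 80 mM KCl, 4 mM MgCl2, BSA, DTT, yeast tRNA and Tween-20, and green signal was normalised to red-channel RNA signal and control-cluster median Fmax.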

Setting [1] is: designed as: OFF switch for flavin mononucleotide, no ligand.
Setting [2] is: ligand present: flavin mononucleotide, designed as: OFF switch for flavin mononucleotide.
Where [3] appears, read: designed as: ON switch for flavin mononucleotide, no ligand.
Setting [4] is: ligand present: flavin mononucleotide, designed as: ON switch for flavin mononucleotide.

“GGUACUCAAAGAGUACCAAUACGAACAUGAGGAUCACCCAUGUAGGAUAUGCUACUCAAAGAGUAGCAGAAGGACAUGUCCCUA”: the “apparent Kd” value reads like this: under setting [1], 13.1 nM; under setting [2], 35.2 nM. For “AGCUAGUCAGGAUAUACGAACAUGUCAUUAGACGUGAAGGGACAUGAGGAUCACCCAUGUAGAAGGGACUAGCA”, in that order: 40 nM and 134 nM. “UAUUAAUACGAAGGAUAUGGUUACAUGAGGAUCACCCAUGUAUGUAUUUUGAUCUAAUAAUUUAACCAGAAGGUCGAAUAUAAA”: the “apparent Kd” value under setting [1] is 40.6 nM and the “apparent Kd” value under setting [2] stood at 77.3 nM. Regarding “UUAUGAUAGAUAGGAUAUACAAUGGAUUAAGAAGUAGAAGGAUCAAGUGGGAAAUGAACAUGAGGAUCACCCAUGUAAUAGGUU”, the “apparent Kd” value runs as follows: under setting [3], 127 nM; under setting [4], 83.5 nM. For “AAUUAGGUCACAGGAUAUACAUCAUCCAUAGAUGUAGAAGGGUGUCAAAGUAAUAUCUGACAUGAGGAUCACCCAUGUUUCCAC”, in that order: 23.3 nM and 9.28 nM. As for “GACAAACAUGAGGAUCACCCAUGUUCAAACGAACAAGGAUAUGUGUGGAAACCGUACUAUACAGAAGGUGUCUGUC”, the “apparent Kd” value stood at 36.5 nM under setting [3] and 37.7 nM under setting [4].

Take “ACAUACAUUCGAGGAUAUCGGUGAUUAAUUUUACGAGAAGGCGAUUUAAGAUAUAAUAUUUUAGACAUGAGGAUCACCCAUGUA”: the “apparent Kd” value came out at 25.3 nM under setting [3] and 23.1 nM under setting [4]. With “UGUCGGAGCAGAGGAUAUUACAUGAGGAUCACCCAUGUAUGAACCAAUAGCUGGAAACAGCAAUUUAAGAAGGCUGCUCCGACA”, the “apparent Kd” value is 5.28 nM under setting [1] and 4.96 nM under setting [2]. Regarding “AUCAGCUCGUCAGGAUAUACGUCACUGCGUCAGCAGUGUGGUAAGAUCACAUGAGGAUCACCCAUGUAGAAGGGACGAGAUGAU”, the “apparent Kd” value runs as follows: under setting [1], 13.8 nM; under setting [2], 247 nM. For “AUUGGUUUGCGAGGAUAUGCUAAUAGUAAGUAUGCAGAAGGCGCGUUACAUAGAACCUCUAGUUACAUGAGGAUCACCCAUGUU”, in that order: 46.2 nM and 45.4 nM.

In the case of “AACGCGGAAAUCGCAAUACAUGAGGAUCACCCAUGUAGAUCGCAGGAUAUGGUCUAGUCAGUGGUCCAGAAGGGUGAUCAGAAC”, the “apparent Kd” value by setting is: under setting [3], 125 nM; under setting [4], 74.5 nM. For “UGGUACUAGGGAGGAUAUGGGAAGAUACAUGAGGAUCACCCAUGUUUAAGAAUGCCGAGAGGAAACUAGAAGGCCCUAGUACCU”, in that order: 279 nM and 13.8 nM. On to “GGAUAGGACAGAGGAUAUACCUGCUAGAGAUACUAGCAAAAUUUCCUCACAUGAGGAUCACCCAUGUAGAAGGCUGUCCUAUCG”, for which the “apparent Kd” value reads like this: under setting [1], 8.45 nM; under setting [2], 109 nM.

In the case of “AGUCGGCGAGGAUAUACAUGAGGAUCACCCAUGUAUGAUCCUAGACCUGUAGGUCCAUGUAGAAGGCGCUGACA”, the “apparent Kd” value was found to be 63.6 nM under setting [1] and 29.1 nM under setting [2]. Turning to “CAUUAAUUCAUUAUAGUUAUUAUACAGGAUAUGUUACAUGAGGAUCACCCAUGUUUUCAUGGUAAACAGAAGGGUAUAUCAAGU”, the “apparent Kd” value came out at 124 nM under setting [1] and 232 nM under setting [2].

As to “AAACUGUGAGGAUAUGGUGAGUAGUGCCUGAGCGCUGCUCACCAGAAGGCACAUGAGGAUCACCCAUGUAUAAA”, the “apparent Kd” value was found to be 25.5 nM under setting [1] and 74.7 nM under setting [2]. With “CGCGAAAACAUAGGAUAUUGAUACAUGAGGAUCACCCAUGUCAACCAUGAAGCUCGAAUUGUUGACAAGAAGGAUGAGGUCGCG”, the “apparent Kd” value by setting is: under setting [3], 77.1 nM; under setting [4], 57.2 nM. On to “CGCAAGUAUACAUGAGGAUCACCCAUGUCAGAAAGGGUAAUCAGAAGGUACUAUUAGAGAUAGAGUAAGGAUAUGAAAUUUGCG”, for which the “apparent Kd” value runs as follows: under setting [3], 718 nM; under setting [4], 138 nM.

For “CGCUACGUUUCGUAGCAGUGUCAUCGAGAAGGCCCUGACAUGAGGAUCACCCAUGUUCCUGAAAAGGAGGAUAUCGAUGAUACA”, the “apparent Kd” value was 8.86 nM under setting [3] and 7.04 nM under setting [4]. Take “ACAUGAGGAUCACCCAUGUUGAUAGUAGAAGGGACAGAGAAGUAGUAACAUGAGGAUCACCCAUGUCAGGAUAUGCGAAUUGGA”: the “apparent Kd” value is 35.2 nM under setting [3] and 30.1 nM under setting [4].

Regarding “ACUUAUAGAGGAUAUACAGAAUAUUACAUGAGGAUCACCCAUGUUCUUCAAUGUAUAUUUGUAGAAGGCUAAGGAA”, the “apparent Kd” value came to 50.6 nM under setting [1] and 249 nM under setting [2]. Take “UGUCUAUUUGAAGGAUAUCUAAGCAUAAACCGUAGAGAAGGUCAAUUAUACAUGAGGAUCACCCAUGUUGAGAUUGAUGGGUUU”: the “apparent Kd” value is 16.9 nM under setting [1] and 17.8 nM under setting [2].

Regarding “AGGCCGGGAGGAUAUCCAAUAUAUGACAUGAGGAUCACCCAUGUUUCCACUCGUACCUCCGGAGAAGGCCCGGCGA”, the “apparent Kd” value by setting is: under setting [1], 21.1 nM; under setting [2], 19.9 nM. Turning to “CACCGGCCCUAUAUGUUCUAGACAUGAGGAUCACCCAUGUAUAGAAGGGUCUUCGCGAAACGCAGACAGGAUAUGUACAGGAGU”, the “apparent Kd” value reads like this: under setting [1], 6.08 nM; under setting [2], 9.13 nM.

Regarding “ACGUAUCAUGUAGGAUAUGACCCAGGAAACUGGUCAGAAGGACAUGAGGAUCACCCAUGUAGAGUAUGUUAGGAUGACGUAUGC”, the “apparent Kd” value reads like this: under setting [1], 138 nM; under setting [2], 188 nM.

With “GCCUUAUUGGUCAGGAUAUACAUUUGUUACUCUUUGUAGAAGGGACAUGAGGAUCACCCAUGUACAUUACAUUC”, the “apparent Kd” value by setting is: under setting [1], 20.8 nM; under setting [2], 33.5 nM. For “GUACAGUAGUGAGGAUAUACGAGAUCGAUAGAUCGGCGAUCCAUUAAUACAUGAGGAUCACCCAUGUAGAAGGCACUUCUGUAC”, in that order: 5.84 nM and 82.5 nM. Turning to “UAUUUUAACUAAGGAUAUCUAUAUUAUGUUGAAACAUGAGGAUCACCCAUGUUCAUGAUAUUAUAGGAGAAGGUAGAUGAAUAA”, the “apparent Kd” value reads like this: under setting [3], 6.59 nM; under setting [4], 5.44 nM. With “CUGUAGUCAGGAUAUACAUGAGGAUCACCCAUGUAAAAUUUUAAUUUAAUUUGAAGGUGUAGAAGGGACCAGUU”, the “apparent Kd” value by setting is: under setting [1], 34.3 nM; under setting [2], 32.9 nM. On to “UGCUAAUUGUAGAAGGGUGACAUGAGGAUCACCCAUGUGCACGCGCGAUUUACGGCGCGCGUGCCACAGGAUAUACAGUUGAGU”, for which the “apparent Kd” value is, setting by setting: under setting [3], 58.1 nM; under setting [4], 34.6 nM. Regarding “AAUGUGUGUCGAGGAUAUAUUAUAUGACAACAAACACAUACAUGAGGAUCACCCAUGUCCCAUGUAUAGAAGGCGAUGUGUGUG”, the “apparent Kd” value under setting [3] was 130 nM and the “apparent Kd” value under setting [4] turned out to be 174 nM.

For the sequence “ACAUGCAUAGCGAUAUGAUCGAGAGAUCAUGUCGCUAAAUUUAGAAGGACAUGAGGAUCACCCAUGUAGGAUAUGGGAGCAUGG”, the “apparent Kd” value is 42.8 nM under setting [3] and 10.3 nM under setting [4]. As to “UGGAUCAUGGGAGGAUAUCCUCAAGAGACAUGAGGAUCACCCAUGUAUUAUAUGCCUCAUGGCAUGGAGAAGGCCCAUGAUCCU”, the “apparent Kd” value runs as follows: under setting [3], 176 nM; under setting [4], 161 nM. Take “GUAGCAUACCGAGGAUAUUCAUAUAAUACAUGAGGAUCACCCAUGUUAUAUAGGCGAAAGCCUUGGGAGAAGGCGGAAUGCUAC”: the “apparent Kd” value under setting [4] is 10.8 nM. As to “CGAGCUCGUGUGAGGAUAUACCUAUGGAUACAUAGGUAGAAGGCACAUGAGGAUCACCCAUGUCCUAGAGCUCG”, the “apparent Kd” value reads like this: under setting [1], 92 nM; under setting [2], 679 nM. For “CGCAUCUCUACAAUUCCUUCACAUGAGGAUCACCCAUGUAGGGAGGAUAUGCAAGCUUAUUGGCGGCAGAAGGCCCUGCAAUGG”, in that order: 142 nM and 127 nM. Regarding “GCUCUUGUCAAGAAGGGCUCGCGGGACGCUGCAGCAGGAUAUUGACAUGAGGAUCACCCAUGUCGACCGGAACACCAUUGAGGG”, the “apparent Kd” value was 22.2 nM under setting [1] and 196 nM under setting [2].

On to “CUCAUGUGCGUCGGCAAGUUAACACAGGAUAUCCGAGAAAACAUGAGGAUCACCCAUGUAACUUCGGAGAAGGGUGAUGAGAGA”, for which the “apparent Kd” value came to 64.9 nM under setting [3] and 23.1 nM under setting [4].

For “AAGAAGUGAGGAUAUGCAGUGGCCUGUAGACGCAAGCACUUGUAGAAGGCACAUGAGGAUCACCCAUGUUUAAA”, the “apparent Kd” value reads like this: under setting [1], 35 nM; under setting [2], 32.8 nM. Consider “AGCUUCGGUGUCAGGAUAUGGGAAAGGGAACUUACCCAGAAGGGACAUGAGGAUCACCCAUGUGGCUUGACAUG”, for which the “apparent Kd” value is, setting by setting: under setting [1], 45.3 nM; under setting [2], 109 nM. In the case of “CUUGUACAUGAGGAUCACCCAUGUUAGGAUAUCUCGCCGUCGGCUUGCCGACGGUAUUAGAGAAGGGACUUGGG”, the “apparent Kd” value runs as follows: under setting [1], 56 nM; under setting [2], 33 nM. Regarding “CGUGAACAUGAGGAUCACCCAUGUGAAAAACGUAGAGGAUAUGUCACAUGAGUGUAAAAGACAGAAGGCUAUCGUG”, the “apparent Kd” value by setting is: under setting [3], 151 nM; under setting [4], 27.1 nM. Consider “UUUAAGGAAGGAUAUACAAUAUAAAUAAUAUCCUCAUUAUUACAUGAGGAUCACCCAUGUAGAAGGUCCAAUUU”, for which the “apparent Kd” value by setting is: under setting [1], 118 nM; under setting [2], 368 nM. Turning to “ACAUGAGGAUCACCCAUGUAGAAUGAAGAAGGUAGAUACUUGUGACUCACCCAUGUACAUAGGACUAAGGAUAUUCUAAUAAUU”, the “apparent Kd” value was 26.3 nM under setting [3] and 13 nM under setting [4]. With “UUCCUGUCAGGAUAUGACUAGAGGCACGAAAGUGUGUUUAGUUAGAAGGGACAUGAGGAUCACCCAUGUAGUCC”, the “apparent Kd” value under setting [1] stood at 23.3 nM and the “apparent Kd” value under setting [2] came out at 36.2 nM. For “ACCUAUGAGGAGGAUAUACGGUGCGAAAGGAAGGUAGAAGGCUUCACAUGAGGAUCACCCAUGUCUAUAAGCGA”, in that order: 30.9 nM and 29.5 nM.

Regarding “GGCGGCGCGGGCCACCGCAGGGCCAGAAGGACAUGAGGAUCACCCAUGUGGCAGGACAGGGCGGUGUAGGAUAUGGCAGGCUCG”, the “apparent Kd” value by setting is: under setting [1], 11.9 nM; under setting [2], 43.3 nM. For the sequence “GCGGUAUUGUAAGGAUAUACUCUGUGAUGAAGAGUAGAAGGUACUUACAUGAGGAUCACCCAUGUUUUUCGUAAAAGUUACCGC”, the “apparent Kd” value by setting is: under setting [3], 16.2 nM; under setting [4], 10.6 nM.
